Results of several laboratories.
Effect on: enzyme activity
Mode: inhibitor
LCK: Tyrosine-protein kinase Lck (LCK, Homo sapiens, UniProt P06239)
LCK phosphorylated: Tyrosine-protein kinase Lck, phosphorylated (LCK, Homo sapiens, UniProt P06239)

Structure (SMILES) | target | assay | conditions | remaining activity
Oc1cccc(-c2nc(N3CCOCC3)c3oc4ncccc4c3n2)c1 | LCK | – | 10 µM | 85%
CC(C)N(CCC(=O)c1ccc2ccccc2c1)Cc1ccccc1 | LCK | – | 0.5 µM | 98.9%
Cc1cnc(NC2CCOCC2)nc1-n1cnc(C(=O)NC(CN)c2cc(F)cc(Cl)c2)c1 (stereo not drawn) | LCK phosphorylated | radiometric | 1 µM | 109%
Cc1[nH]c(/C=C2\C(=O)Nc3ccc(F)cc32)c(C)c1C(=O)N[C@H]1CCN(C(=O)N(C)C)C1 | LCK | – | 1 µM | 42%
Cc1ccc(C(=O)Nc2ccc(CN3CCN(C)CC3)c(C(F)(F)F)c2)cc1C#Cc1cnc2cccnn12 | LCK | – | 23.5 nM | 0.8%
CCN(CC)CCNC(=O)c1c(C)[nH]c(/C=C2\C(=O)Nc3ccc(Cl)cc32)c1C | LCK | – | 0.5 µM | 11.8%
Cc1ccc(NC(=O)c2ccc(CN3CCN(C)CC3)cc2)cc1Nc1nccc(-c2cncc(-c3oncc3C)c2)n1 | LCK | – | 0.5 µM | ≤ 50%
COc1cc2c(N3CCN(C(=O)Nc4ccc(OC(C)C)cc4)CC3)ncnc2cc1OCCCN1CCCCC1 | LCK | – | 0.5 µM | 87.1%
Cc1ccc(NC(=O)c2ccc(C)c(C(F)(F)F)c2)cc1C#Cc1nn(C2CCC(O)CC2)c2ncnc(N)c12 (stereo not drawn) | LCK phosphorylated | – | 10 µM | 0%
Nc1ncnc2occ(-c3ccc(NC(=O)Nc4cc(C(F)(F)F)ccc4F)cc3)c12 | LCK | – | 20 µM | 0.1%
Oc1cccc(-c2nc(N3CCOCC3)c3oc4ncccc4c3n2)c1 | LCK | – | 0.5 µM | 98%
Cc1sc(C(=O)NC2COC2)cc1-n1cc(NC(=O)Nc2c(F)cccc2Cl)cn1 | LCK | – | 10 µM | 46.5%
CCCOc1ccc(OC)c(F)c1C(=O)c1ccc(C(=O)N[C@@H]2CNC[C@H]2NC(=O)c2ccc3[nH]ncc3c2)cc1 | LCK | – | 10 µM | 21%
COc1cc(Nc2cnc(C#N)c(O[C@H](C)CN(C)C)n2)ncc1-c1cnn(C)c1 | LCK | radiometric | 10 µM | 20%
CC(C)(O)[C@H]1CC[C@H](Nc2ccc3ncc(-c4cccc(C(F)(F)F)c4)n3n2)CC1 | LCK | – | 1 µM | 11.1%
CC(C)(C)C(=O)c1sc(NC2CCCCC2)nc1N | LCK | – | 10 µM | 85%
COc1cc2ncnc(Nc3cccc(Cl)c3)c2cc1OC | LCK | – | 0.5 µM | 74.9%
CC(C)(C)c1nc2c(s1)c1nc(N)ncc1c1ccc(NS(=O)(=O)c3c(F)cccc3F)c(F)c12 | LCK | radiometric | 1 µM | 80%
COc1cc(Cl)c(C(=O)N[C@@H](CN[C@H]2CC[C@@H](N)CC2)Cc2ccc(C#N)cc2)cc1-c1ccc(CN[C@H](C)c2ccc(C)cc2)o1 | LCK | – | 1 µM | 75%
O=c1c2ccccc2[nH]c(=S)n1CCN1CCC(=C(c2ccc(F)cc2)c2ccc(F)cc2)CC1 | LCK | – | 0.5 µM | 99.5%
CCN(CC)c1ccc(C2=NNC(=O)CC2C)cc1[N+](=O)[O-] (stereo not drawn) | LCK | – | 10 µM | 118%
